Measured values published in ChEMBL document CHEMBL4613231 (Bioorg Med Chem, 2020).
pIC50: −log10 of the molar value.

Experiments:
[1] = molecular target: T1, Tyrosyl-DNA phosphodiesterase 1 (Homo sapiens, UniProt Q9NUW8); assay: Inhibition of TDP1 (unknown origin) using 5'-(5,6 FAM-AAC GTC AGG GTC TTC C- BHQ1)-3' as substrate measured for every 1 min by fluorescence based assay
How it was run: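 TDP1 buffer (50 mM Tris-HCl pH 8.0, 50 mM NaCl, 7 mM β-mercaptoethanol) with FAM/BHQ1 quenched biosensor at 50 nM final and inhibitor over a concentration range. Started by adding TDP1 (1.5 nM), 26 °C, fluorescence (Ex485/Em520) read every 1 min. Linear-phase slope compared with DMSO control, IC50 taken from concentration-response curves, at least three independent experiments.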

[2] = (§1) Cytotoxicity against human MCF7 cells assessed as reduction in cell viability after 72 hrs by MTT assay; format: cell-based; settings: MCF7 cells
How it was run: (§2)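 Cells plated at ~2000 per well, grown 24h at 37 °C in IMDM (5% CO2), then exposed to compounds at 1, 5, 20 and 100 µM for 72h. Viable cells quantified by colorimetric MTT test; CC50 taken as mean of three independent experiments.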

[3] = (§3) Cytotoxicity against human T98G cells assessed as reduction in cell viability after 72 hrs by MTT assay; format: cell-based; settings: T98G cells; how it was run: as §2
[4] = molecular target: T1, Tyrosyl-DNA phosphodiesterase 1; assay: Inhibition of TDP1 (unknown origin) using 5'-(5,6 FAM-AAC GTC AGG GTC TTC C- BHQ1)-3' as substrate measured after 20 mins by gel-based assay
How it was run: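 Reaction (200 μL) in TDP1 buffer (50 mM Tris-HCl pH 8.0, 50 mM NaCl, 7 mM β-mercaptoethanol) with FAM/BHQ1 biosensor oligo at 50 nM final and inhibitor at various concentrations. Started with TDP1 at 1.5 nM final, run 20 min at room temperature, stopped with loading buffer. Products separated by denaturing PAGE, scanned and quantified, and IC50 derived.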

WI-38 [5] = assay: (§4) Cytotoxicity against human WI38 cells assessed as reduction in cell viability after 72 hrs by MTT assay; format: cell-based; settings: wi-38, 72 h; how it was run: as §2
A549 = assay: Cytotoxicity against human A549 cells assessed as reduction in cell viability after 72 hrs by MTT assay; format: cell-based; settings: a549, 72 h; how it was run: as §2
WI-38 [6] = assay: Cytotoxicity against human WI38 cells at 1 uM after 72 hrs in presence of topotecan by MTT assay; format: cell-based; settings: wi-38, 72 h
MCF7 = assay: as §1; format: cell-based; settings: mcf7, 72 h; how it was run: as §2
T98G [7] = assay: Cytotoxicity against human T98G cells at 1 uM after 72 hrs in presence of topotecan by MTT assay; format: cell-based
T98G [8] = assay: as §3; format: cell-based; settings: t98g, 72 h; how it was run: as §2
[9] = as §4; format: cell-based, WI-38; settings: WI-38 cells; how it was run: as §2

T1 sequence (Q9NUW8 whole entry): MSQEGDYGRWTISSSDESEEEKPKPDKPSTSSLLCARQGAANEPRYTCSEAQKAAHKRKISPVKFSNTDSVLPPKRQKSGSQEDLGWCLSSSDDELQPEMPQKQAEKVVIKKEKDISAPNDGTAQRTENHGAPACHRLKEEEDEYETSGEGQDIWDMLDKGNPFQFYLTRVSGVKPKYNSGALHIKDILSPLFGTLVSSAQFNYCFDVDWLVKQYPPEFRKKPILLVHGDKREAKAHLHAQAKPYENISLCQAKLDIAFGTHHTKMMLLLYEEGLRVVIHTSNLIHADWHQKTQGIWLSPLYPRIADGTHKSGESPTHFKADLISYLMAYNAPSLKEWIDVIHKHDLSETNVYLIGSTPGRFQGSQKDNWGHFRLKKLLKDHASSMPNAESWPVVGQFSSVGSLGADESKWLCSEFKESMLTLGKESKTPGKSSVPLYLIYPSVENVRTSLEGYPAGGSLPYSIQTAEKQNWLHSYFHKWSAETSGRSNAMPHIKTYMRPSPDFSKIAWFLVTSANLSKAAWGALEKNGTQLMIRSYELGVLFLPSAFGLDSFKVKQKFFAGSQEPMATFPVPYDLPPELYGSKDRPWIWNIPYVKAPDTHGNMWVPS

## O=C(COc1cc2oc(=O)cc(-c3ccccc3)c2cc1Cl)NC[C@H]1CC[C@H](C(=O)O)CC1
[1]
  pIC50: < 4.00

## Cc1c(CC(=O)N[C@@H](CSCc2ccccc2)C(=O)O)c(=O)oc2c(C)c3occ(-c4ccc(F)cc4)c3cc12
[1]
  pIC50: 5.97
[2]
  CC50 at 72 h: 80 µM
[3]
  CC50 at 72 h: 66 µM
[4]
  pIC50: 5.76

## Cc1c(CCC(=O)N[C@@H](CSCc2ccccc2)C(=O)O)c(=O)oc2cc3oc4c(c3cc12)CCCC4
[1]
  pIC50: 4.81

## CC(C)OCCCNC(=O)c1cc2c([nH]c3ccccc32)c(-c2ccc3c(c2)OCO3)n1
[1]
  pIC50: 5.51

## O=C(NCCc1c[nH]c2ccccc12)c1cc2c([nH]c3ccccc32)c(-c2ccc3c(c2)OCO3)n1
[1]
  pIC50: 6.01

## Cc1c(CC(=O)NC(Cc2ccc(Cl)cc2)C(=O)O)c(=O)oc2c(C)c3occ(-c4ccc(F)cc4)c3cc12 (configuration not stated)
[1]
  pIC50: 6.07

## COc1ccc(-c2cc(=O)oc3cc(OCC(=O)N[C@H](C(=O)O)c4ccccc4)ccc23)cc1
[1]
  pIC50: 4.89

## O=c1cc(-c2cc3ccccc3oc2=O)c2ccc(OCc3c(Cl)cccc3Cl)cc2o1
WI-38 [5]
  Activity: Non-Toxic
[1]
  pIC50: 7.00
A549
  Activity: Non-Toxic
WI-38 [6]
  Activity: Toxic
MCF7
  Activity: Non-Toxic
T98G [7]
  Activity: Toxic
T98G [8]
  Activity: Non-Toxic

## O=C(NCCC1=CCCCC1)c1cc2c([nH]c3ccccc32)c(-c2ccc3c(c2)OCO3)n1
[1]
  pIC50: 5.89

## O=c1cc(-c2cc3ccccc3oc2=O)c2ccc(OCc3cccc4ccccc34)cc2o1
[1]
  pIC50: 6.57

## O=c1cc(-c2cc3ccccc3oc2=O)c2ccc(OCc3ccccc3Cl)cc2o1
[1]
  pIC50: 6.55
[3]
  CC50 at 72 h: 16 µM

## Cc1c(Cc2ccccc2)c(=O)oc2cc(OCC(=O)N[C@@H](CSCc3ccccc3)C(=O)O)ccc12
[1]
  pIC50: 5.46

## CCCc1cc(=O)oc2c(C)c(OCC(=O)NC(Cc3c[nH]c4ccc(O)cc34)C(=O)O)ccc12 (configuration not stated)
[1]
  pIC50: 5.25

## COc1cccc2cc(-c3cc(=O)oc4cc(OCC(C)=O)ccc34)c(=O)oc12
[1]
  pIC50: 5.12

## COc1cccc2cc(-c3cc(=O)oc4c(C)c(OCc5ccc(Cl)cc5)ccc34)c(=O)oc12
[9]
  CC50 at 72 h: 60 µM
[1]
  pIC50: 6.44
WI-38 [6]
  Activity: Toxic
[2]
  CC50 at 72 h: 17 µM
T98G [7]
  Activity: Toxic
[3]
  CC50 at 72 h: 16 µM

## Cc1oc2c(C)c3oc(=O)c(CC(=O)NCC(=O)O)c(C)c3cc2c1-c1ccccc1
[1]
  pIC50: < 4.00

## CC(C)C[C@H](N)C(=O)N1CCC(C(=O)N[C@@H](Cc2ccccc2)C(=O)NCc2ccccc2F)CC1
[1]
  pIC50: < 4.00
